Measured values from PMC3495079 (Biochemistry, 2012).

How the values were obtained:
AsDcpS [1] = biological target: T1, AsDcpS (Ascaris suum, UniProt D3K0N9); assay: HPLC analysis of cap analog hydrolysis by recombinant DcpS; format: biochemical, A. suum; settings: 15 μM substrate; for Hydrolysis by DcpS (HPLC): up to 24 h
HsDcpS [2] = biological target: T2, HsDcpS (Homo sapiens, UniProt Q96C86); assay: HPLC analysis of cap analog hydrolysis by recombinant DcpS; format: biochemical; settings: for Hydrolysis by DcpS (HPLC): up to 24 h; for Hydrolysis by DcpS (HPLC, Figure 3): 60 min or 24 h
T2 sequence (Q96C86 1-337): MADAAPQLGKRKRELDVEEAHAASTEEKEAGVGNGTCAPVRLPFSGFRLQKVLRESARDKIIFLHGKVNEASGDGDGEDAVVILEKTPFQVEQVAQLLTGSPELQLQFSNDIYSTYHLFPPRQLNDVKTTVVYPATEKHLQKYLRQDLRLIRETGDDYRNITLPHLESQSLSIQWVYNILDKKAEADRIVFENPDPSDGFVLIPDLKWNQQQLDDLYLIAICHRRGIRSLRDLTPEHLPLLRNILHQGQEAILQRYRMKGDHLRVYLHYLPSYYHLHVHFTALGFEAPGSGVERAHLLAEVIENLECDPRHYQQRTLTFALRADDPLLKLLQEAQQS
In short: (§1)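 His-tagged recombinant enzyme was expressed in E. coli and purified by Ni-NTA and gel filtration. Cap analog (15 μM) was preincubated 10 min, then DcpS was added at 0.02 or 0.2 μM. Buffers were Tris/MgAc/(NH4)2SO4 at 37 °C, or Tris/KCl/EDTA/DTT at 20 °C. Aliquots were taken at 5–60 min and 24 h and heat-stopped (97 °C, 2.5 min). Reverse-phase HPLC used a methanol/KH2PO4 gradient with A260 and fluorescence detection. Products were identified by retention time, and % substrate hydrolyzed was recorded.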

CeDcpS [3] = biological target: T3, CeDcpS (Caenorhabditis elegans, UniProt G5EFS4); assay: as above; format: biochemical, C. elegans; settings: 15 μM substrate; for Hydrolysis by DcpS (HPLC): up to 24 h
T3 sequence (G5EFS4 1-311): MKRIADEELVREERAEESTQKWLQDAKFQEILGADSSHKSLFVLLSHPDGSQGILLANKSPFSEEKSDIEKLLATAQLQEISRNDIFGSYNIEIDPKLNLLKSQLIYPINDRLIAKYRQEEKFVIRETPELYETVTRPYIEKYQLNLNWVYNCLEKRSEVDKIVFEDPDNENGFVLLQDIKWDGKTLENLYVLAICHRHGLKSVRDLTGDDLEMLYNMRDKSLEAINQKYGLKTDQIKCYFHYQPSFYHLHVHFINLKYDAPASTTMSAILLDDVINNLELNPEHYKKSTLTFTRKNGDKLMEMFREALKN
In short: as §1

ScDcpS [4] = biological target: T4, ScDcpS (Saccharomyces cerevisiae, UniProt Q06151); settings: substrate of ScDcpS; cited from earlier work
T4 sequence (Q06151 whole entry): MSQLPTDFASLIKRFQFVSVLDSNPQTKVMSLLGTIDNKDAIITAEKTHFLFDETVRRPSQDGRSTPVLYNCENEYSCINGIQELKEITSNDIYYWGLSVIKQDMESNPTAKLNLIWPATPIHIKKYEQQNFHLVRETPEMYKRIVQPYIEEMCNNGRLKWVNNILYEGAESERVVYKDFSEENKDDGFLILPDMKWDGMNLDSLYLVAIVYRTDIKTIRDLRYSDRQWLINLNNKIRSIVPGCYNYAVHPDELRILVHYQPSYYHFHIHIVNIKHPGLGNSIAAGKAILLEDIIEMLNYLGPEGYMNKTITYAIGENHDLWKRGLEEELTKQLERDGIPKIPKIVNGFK

ScDcpS [5] = biological target: T4, ScDcpS; assay: HPLC analysis of cap analog hydrolysis by recombinant DcpS; format: biochemical, S. cerevisiae; settings: 15 μM substrate; for Hydrolysis by DcpS (HPLC): up to 24 h
In short: as §1

CeDcpS [6] = biological target: T3, CeDcpS; settings: substrate of CeDcpS; cited from earlier work
CeDcpS [7] = biological target: T3, CeDcpS; assay: Fluorescence titration; format: binding, C. elegans
In short: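 His-tagged CeDcpS was expressed in E. coli and purified by Ni-NTA and gel filtration. Binding was read as quenching of intrinsic Trp fluorescence using time-synchronized titration. Ligand solutions of increasing concentration (5 μM–2 mM) were added to 0.2 μM initial protein. Excitation was 280 nm and emission 340 nm, corrected for dilution and inner filter. KAS was fitted by non-linear regression and reported as a weighted average of 3–5 titrations.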

AsDcpS [8] = biological target: T1, AsDcpS; assay: Fluorescence titration; format: binding, A. suum
HsDcpS [9] = biological target: T2, HsDcpS; assay: Fluorescence titration; format: binding; settings: ratio of KAS values
AsDcpS [10] = biological target: T1, AsDcpS; assay: Inhibition of DcpS hydrolysis of m^7GpppG, HPLC; format: biochemical, A. suum
HsDcpS [11] = biological target: T2, HsDcpS; assay: Inhibition of DcpS hydrolysis of m^7GpppG, HPLC; format: biochemical
CeDcpS [12] = biological target: T3, CeDcpS; assay: Inhibition of DcpS hydrolysis of m^7GpppG, HPLC; format: biochemical, C. elegans
In short: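 Recombinant His-tagged C. elegans DcpS was expressed in E. coli and purified by Ni-NTA and gel filtration. Enzyme at 0.02 μM, m7GpppG 15 μM, test compound 0.1–50 μM, in 50 mM Tris HCl, 200 mM KCl, 0.5 mM EDTA, 1 mM DTT, pH 7.6. Preincubated 10 min, reacted 10 min at 20 °C, heat-stopped, products by reverse-phase HPLC. IC50 taken from conversion versus concentration; Ki from tight-binding competitive equation.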

HsDcpS [13] = biological target: T2, HsDcpS; settings: 20 °C, 50 mM Tris HCl, 200 mM KCl, 0.5 mM EDTA, 1 mM DTT, pH 7.6; cited from earlier work
ScDcpS [14] = biological target: T4, ScDcpS; assay: Inhibition of DcpS hydrolysis of m^7GpppG, HPLC; format: biochemical, S. cerevisiae
In short: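 Yeast DcpS (His-tagged, E. coli-expressed, Ni-NTA plus gel filtration) used at 0.10 μM to give 50% uninhibited conversion in 10 min. Substrate m7GpppG 15 μM; test compound 0.1–50 μM; buffer 50 mM Tris HCl, 200 mM KCl, 0.5 mM EDTA, 1 mM DTT, pH 7.6; 20 °C. Stopped at 97 °C for 2.5 min, analysed by reverse-phase HPLC. IC50 from substrate-conversion plot; Ki via tight-binding competitive equation.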

[15] = after 60 min, 20 °C, pH 7.6, 0.02 μM DcpS
[16] = condition (1): 37 °C, pH 8.0, 0.02 or 0.2 μM DcpS
[17] = condition (2): 20 °C, pH 7.6, 0.2 μM DcpS
[18] = condition (1): 37 °C, pH 8.0, 15 μM substrate, 0.02 or 0.2 μM DcpS
[19] = condition (2), 0.02 μM DcpS, Figure 3
[20] = condition (2): 20 °C, pH 7.6, 15 μM substrate, 0.2 μM DcpS
[21] = condition (2): 20 °C, pH 7.6, 0.02 μM DcpS
[22] = condition (2): 20 °C, pH 7.6, 15 μM substrate, 0.02 μM DcpS
[23] = 20 °C, 50 mM Tris HCl, 200 mM KCl, 0.5 mM EDTA, 1 mM DTT, pH 7.6

T1 sequence (D3K0N9 whole entry): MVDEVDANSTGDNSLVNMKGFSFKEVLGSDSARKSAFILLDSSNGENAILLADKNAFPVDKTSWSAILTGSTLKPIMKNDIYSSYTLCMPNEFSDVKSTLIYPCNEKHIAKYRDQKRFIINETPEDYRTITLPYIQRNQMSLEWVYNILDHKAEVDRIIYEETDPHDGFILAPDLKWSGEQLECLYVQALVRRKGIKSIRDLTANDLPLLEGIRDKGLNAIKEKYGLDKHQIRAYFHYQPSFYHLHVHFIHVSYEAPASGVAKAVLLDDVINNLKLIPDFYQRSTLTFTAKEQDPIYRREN

## Cn1c[n+]([C@@H]2O[C@H](COP(=O)(O)OP(=O)([O-])OP(=O)(O)OC[C@H]3O[C@@H](n4cnc5c(=O)[nH]c(N)nc54)[C@H](O)[C@@H]3O)[C@@H](O)[C@H]2O)c2nc(N)[nH]c(=O)c21 [m^7GpppG]
AsDcpS [1]; [15]
  Extent of decapping (% of hydrolyzed substrate): 95%
AsDcpS [1]; [16]
  Hydrolysis by DcpS (HPLC): very fast
AsDcpS [1]; [17]
  Time to complete conversion of the substrate to products: less than 3 minutes
HsDcpS [2]; after 60 min, 20 °C, pH 7.6, 15 μM substrate, 0.02 μM DcpS
  Extent of decapping (% of hydrolyzed substrate): 95%
HsDcpS [2]; [18]
  Hydrolysis by DcpS (HPLC): very fast
HsDcpS [2]; [19]
  Cleavage efficiency by HsDcpS, fold higher than m^7GTP: ~ 2 fold
HsDcpS [2]; [20]
  Time to complete conversion of the substrate to products: less than 3 minutes
CeDcpS [3]; [15]
  Extent of decapping (% of hydrolyzed substrate): 95%
CeDcpS [3]; [16]
  Hydrolysis by DcpS (HPLC): very fast
CeDcpS [3]; [17]
  Time to complete conversion of the substrate to products: less than 3 minutes
ScDcpS [4]
  Km: 0.14 µM
ScDcpS [5]; [16]
  Hydrolysis by DcpS (HPLC): very fast
ScDcpS [5]; [17]
  Time to complete conversion of the substrate to products: less than 3 minutes
CeDcpS [6]
  Km: 1.17 ± 0.14 µM

## Cn1c[n+]([C@@H]2O[C@H](COP(=O)([O-])OP(=O)(O)OP(=O)(O)O)[C@@H](O)[C@H]2O)c2nc(N)[nH]c(=O)c21 [m^7GTP]
AsDcpS [1]; [21]
  Hydrolysis by DcpS (HPLC, Figure 3): efficiently hydrolyzed
HsDcpS [2]; [19]
  Rate of degradation by HsDcpS, fold slower than by AsDcpS and CeDcpS: 2 fold
HsDcpS [2]; [22]
  Hydrolysis by DcpS (HPLC, Figure 3): efficiently hydrolyzed
CeDcpS [3]; [21]
  Hydrolysis by DcpS (HPLC, Figure 3): efficiently hydrolyzed

## Nc1nc2c(ncn2[C@@H]2O[C@H](COP(=O)(O)OP(=O)(O)OP(=O)(O)OC[C@H]3O[C@@H](n4cnc5c(=O)[nH]c(N)nc54)[C@H](O)[C@@H]3O)[C@@H](O)[C@H]2O)c(=O)[nH]1 [GpppG]
AsDcpS [1]; [21]
  Hydrolysis by DcpS (HPLC, Figure 3): does not occur
HsDcpS [2]; [22]
  Hydrolysis by DcpS (HPLC, Figure 3): does not occur
CeDcpS [3]; [21]
  Hydrolysis by DcpS (HPLC, Figure 3): much slower as compared to m^7GpppG

## CN(C)c1nc2c(c(=O)[nH]1)[n+](C)cn2[C@@H]1O[C@H](COP(=O)(O)O)[C@@H](O)[C@H]1O [m3^2,2,7GMP]
CeDcpS [7]; [23]
  Equilibrium association constant KAS, CeDcpS: 2.88 ± 0.67 µM⁻¹
AsDcpS [8]; [23]
  Equilibrium association constant KAS, AsDcpS: 0.28 ± 0.27 µM⁻¹

## C[n+]1cn([C@@H]2O[C@H](COP(=O)(O)OP(=O)([O-])O)[C@@H](O)[C@H]2O)c2nc(N)[nH]c(=O)c21 [m^7GDP, 7-methylguanosine diphosphate]
CeDcpS [7]
  Kd: 10.3 nM
HsDcpS [9]
  Fold higher affinity of human DcpS compared to m^7GMP: 6 fold
AsDcpS [1]; [16]
  Hydrolysis by DcpS (HPLC): not degraded
AsDcpS [1]; [17]
  Hydrolysis by DcpS (HPLC): resistant to cleavage
AsDcpS [10]
  IC50: 1440 ± 110 nM
HsDcpS [2]; [18]
  Hydrolysis by DcpS (HPLC): not degraded
HsDcpS [2]; [20]
  Hydrolysis by DcpS (HPLC): resistant to cleavage
HsDcpS [11]
  IC50: 4170 ± 500 nM
CeDcpS [12]
  IC50: 2170 ± 130 nM
  Ki: 156 ± 20 nM
AsDcpS [8]
  Kd: 5.4 nM
CeDcpS [3]; [16]
  Hydrolysis by DcpS (HPLC): not degraded
CeDcpS [3]; [17]
  Hydrolysis by DcpS (HPLC): resistant to cleavage
ScDcpS [5]; [16]
  Hydrolysis by DcpS (HPLC): not degraded
ScDcpS [5]; [17]
  Hydrolysis by DcpS (HPLC): resistant to cleavage
HsDcpS [13]
  Equilibrium association constant KAS, HsDcpS: 114 ± 8 µM⁻¹
ScDcpS [14]
  IC50: 3950 ± 230 nM
  Ki: 36 ± 2 nM
